This passage reports yeast fitness results from the RNAGym collection of RNA variant scans (doi:10.1126/science.aae0568).

Fewer inactive variants are shown than the library holds.

To fix the notation:
B1: tRNA (parent)
chain: GUUCCGUUGGCGUAAUGGUAACGCGUCUCCCUCCUAAGGAGAAGACUGCGGGUUCGAGUCCCGUACGGAACG

In this data set the parent is B1. Briefly: yeast fitness relative to wild type (ratio to wild type); higher = fitter; tRNA-Arg(CCU), competitive growth, 37 C, YPD. Summed up:
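Amplicons of the tRNA-Arg(CCU) gene were sequenced, 100-nucleotide paired-end, from the start population and from each end population of a pooled yeast competition. The competition, in six parallel replicates, lasted 24 hours in YPD at 37°C. Fitness relative to wild type was calculated from changes in genotype frequencies. Genotypes had to have ≥ 100 starting reads, and estimates < 0.5 were set to 0.5.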
For GUUCCAUCGGCGUAAUGGUAACGCGUCUCCCUCCUAAGGAGCAGUCUGCGGGUUCGGGUCCCGUACGGACCG [G6A U8C A42C A45U A57G A70C], the yeast fitness is not above 0.5. Then GUUCCAUUGGCGUAAUGGUAACGCGUCUCCCUCCUAAGGAGAAAACUGCGGGUUCAAGUCCCGUACGGAACG [G6A G44A G56A], with 0.649. As for GUUCCAUUGGCGUAAAGGUAACGCGUCUCCCUCCUAAGGAGAAGACUGCGGGUUCGAGUCCCAUACGGAACG [G6A U16A G63A], the figure is 0.569; as for GUUCCCUUGGCGUAGUGGUAACGCGUCUCCCUCCUAAGGAGAAGACUGCGGGUUCGACUCCCGUACGAAACG [G6C A15G G58C G68A], not above 0.5. As for GUUCCCUUGGCGUCAUGGUAACGCGUCUUCCUCGUAAGGAGAAGAUUGUGGGUUCGAGUCCCGUAAGCAACG [G6C A14C C29U C34G C46U C49U C66A G68C], the figure is not above 0.5; as for GUUCCCUUGGCGUACUGGUAACGCGUCUCCGUGCUAAGGAGAAGACUGCGGGUUUGAGUCUCGUACGGAACG [G6C A15C C31G C33G C55U C61U], not above 0.5; as for GUUCCAUAGGCGUCAUGGUAUCGCGUCUCCCUCCUAAGGGGAAGACUGCGGGUUCGAGUCCCGUACGGAACG [G6A U8A A14C A21U A40G], not above 0.5. With GUUCCAUUGGCGAAAUGGUAACGCGUCUCCCUCCUAAGGAGAAGAGUGCGGGUUCGAGUCCCGUACGGAACG [G6A U13A C46G], the yeast fitness is not above 0.5. As for GUUCCAUUGGCGUAAUGGUAACGCGUCUCCCUCCUAAGGAGAAGACUGCGGGUUCGAGUCCCGGACGGAACG [G6A U64G], the figure is 0.795; as for GUUCCCUUGGCGUAAUGGUAACGCGUCUCCCUCCUCAGGAGAAGACUGCGGGUUCGAGUCCCGAACGGAACG [G6C A36C U64A], 0.539; as for GUUCCCUUGGCGUGAUGGUCACGCGUCUCCAUCCUAAGGAGAAGACUGCGGGUUCGAGUCCCGAACAGAACG [G6C A14G A20C C31A U64A G67A], not above 0.5. As to GUUCCAUUGGCGUAAUGGUAACGCGUCUCCCUCCUAAGGAGAAGACUGCGGGUUCGAGCCCCGUACGAAACG [G6A U59C G68A], the yeast fitness amounted to 0.567.

As for GUUCCAUUGGCGUAAUGGUAACCCGUCUCCCUCCUAAGGAGAAGACUGGGGGGUCGGGUCUCGUACGGAACG [G6A G23C C49G U53G A57G C61U], the yeast fitness was not above 0.5.

With GUUCCAUUGGCGUAACGGUAACGCGUCUCCCUCCUAAGGAGAAGACUGCGGGUUCGAGUCCCGUACCGAACG [G6A U16C G67C], the yeast fitness was not above 0.5.

For GUUCCCUUGGCGUAAUGGUGACGCGUCUCCCUCCUAAGGAGCAGCCUGCGGGUUCGAGUCCCGUACGGAACG [G6C A20G A42C A45C], the yeast fitness was not above 0.5. Then GUUCCAUUGGCGUAAUGGUAACGCGUCUCCCUCCUAAGGAGAAGACUGCGAGUUCGAGUCCUGUACGGAACG [G6A G51A C62U], with 0.643; and GUUCCAUUGGCGUAAUGGUAACGCGGCUCCCUCCUAAGGAGAAGACUACGGGUUCGAGUCUCGUACGGAACG [G6A U26G G48A C61U], with 0.684; and GUUCCAUUGGCGUAAUGGUAACGCAUCUCCCUCCUAAGGAGAAGACUGCGGGUUCGAGUCCCGUACGGAACG [G6A G25A], with 0.859.

Regarding GUUCCAUUGGCGUAAUGGUAACGCGUCUCCCUCCUAAGGAGAAGACUGCGGGUACGAGUCCUGUGCGAAACG [G6A U54A C62U A65G G68A], the yeast fitness is 0.548. Then GUUCCAUUGGCGUAAUGGUAACGCGUCUCCCUCCUAAGCAGAAGACUGCGGGUUCGAGUCCCAUACGGAACG [G6A G39C G63A], with not above 0.5; and GUUCCAUUGGCGUAAUGGUAACGCGUCUCCCUCCUAAGGAGAAGACUGCGGCUUCGAGUCCCGUACGGAACG [G6A G52C], with 0.635. With GUUCCCUUGGCGUAAUGGUAACGCGUCUCCCUCCUACGGAGAAGACUGCGAACUCGAGUCCAGUACGGAACG [G6C A37C G51A G52A U53C C62A], the yeast fitness worked out at 0.561. As for GUUCCCUUGGCGUUAUGGUAACGCGUCUCCCUCCUAAGGAGAAGACUGCGGGUUCGAGUCCCGUAUGGCACG [G6C A14U C66U A69C], the figure is not above 0.5; as for GUUCCAUUGGCGUAAUGGUAACGCGUCUCCCUCCUAAGGAGAAGACUGCGGCUUCGAGUCCCGUUCCGAACG [G6A G52C A65U G67C], not above 0.5; as for GUUCCCUUGGCGUAUUGGUAACGCGUCUCCCUCCUAAGGAGAAGACUGCGGGUUCGAGUGCCGUAUGGAACG [G6C A15U C60G C66U], not above 0.5. As to GUUCCAUUGGCGUAAUGGCUAUGCGUGUCCCUCCUAAGGAGAAGACUGCGGGUUCGAGUCCCGUACGGAACG [G6A U19C A20U C22U C27G], the yeast fitness was not above 0.5.

Turning to GUUCCAUCGGCGUUAUGGUAACGCGUCUCCCUCCUAAGGAGAAGACUGCGGGUUCGAGUCCCGUACGGAACG [G6A U8C A14U], the yeast fitness came out at 0.564.

As for GUUCCCUUGGCGUAAUGGUUGCGCGUCUCCCUCCUAUGGAGAAGACUGCGGGUUCGAGUGCGGUACGGAACG [G6C A20U A21G A37U C60G C62G], the yeast fitness was not above 0.5. For GUUCCCUUGGCGUAAUGGUGAAGCGUCUCCGUCCUAAGGAGAAGACUGCGGGUUCGAGUCCCGUACGGAACG [G6C A20G C22A C31G], the yeast fitness is not above 0.5. Then GUUCCAUUGGCGUAAUGGUAACGCCUCUCCCUCCUAAGGAGAAGACUCCGGGUUCGAGUCCCGUACGGAACG [G6A G25C G48C], with 0.654; and GUUCCCUUGGCGUAGUGGUAAAGCGUCUGCCUCCUACGGAGAAGACUGCCGGUUCGAGUCCCGUAUGGAACG [G6C A15G C22A C29G A37C G50C C66U], with not above 0.5.

GUUCCAUUGGCGUAAUGGUAACGCGUCUCCCUCCUAAGGAGAAGACUGCGGGUGCGAGUCCCGUACGGAACG [G6A U54G]: the yeast fitness worked out at 0.611. For GUUCCCUUGGCGUAAUGGUAACGCGUCUCCCUCCUACGGAGAAGACUGCGGGUUCGAGUCCAGUACGGCACG [G6C A37C C62A A69C], the yeast fitness was not above 0.5. As for GUUCCAUUGGCGUAAUGGUAACGCGUCUCCCUCCUAAGGAGAAGACUCCGGGUUCGAAUCCCGUACGGAACG [G6A G48C G58A], the figure is 0.57; as for GUUCCAUUGGCGUAAUGGUAACGCGCCUCCCUCCUAAGGAGAAGACUGCGGGUUCGAGUCCUGUACGGAACG [G6A U26C C62U], not above 0.5. In the case of GUUCCCUUGGCGUAAUGGUAACGCGUCUCCCUCCUUAGGAGAAGACUGCGGGUUCGAGUCCCGUUCGGAACG [G6C A36U A65U], the yeast fitness was not above 0.5. GUUCCAUUGGCGUAAUGGUAACGCGUCGCCCUCUUAAGGAGAAGACUGCGGGUUCGAGUCCCGUACGGAACG [G6A U28G C34U]: the yeast fitness is not above 0.5. Then GUUCCAUUGGCGUAAGGGUAACGCGUCUCCCUCCUAAGGAGAAGACUGCGGGUUCGAGUCCCGUACGGAACG [G6A U16G], with 0.85.
